Assay results taken from ChEMBL document CHEMBL5653631, “A Potent and Selective ULK1 Inhibitor Suppresses Autophagy and Sensitizes Cancer Cells to Nutrient Stress” (iScience, 2018).

Key:
[1] = target: Vascular endothelial growth factor receptor 3 (Homo sapiens) (UniProt P35916); experiment: Inhibition of human recombinant FLT4 at 40 nM in presence of ATP by radiometric assay relative to control
[2] = target: T1, Mitogen-activated protein kinase kinase kinase 2 (Homo sapiens) (UniProt Q9Y2U5); experiment: Inhibition of human recombinant MAP3K2 at 40 nM in presence of ATP by radiometric assay relative to control
T1 sequence (whole entry): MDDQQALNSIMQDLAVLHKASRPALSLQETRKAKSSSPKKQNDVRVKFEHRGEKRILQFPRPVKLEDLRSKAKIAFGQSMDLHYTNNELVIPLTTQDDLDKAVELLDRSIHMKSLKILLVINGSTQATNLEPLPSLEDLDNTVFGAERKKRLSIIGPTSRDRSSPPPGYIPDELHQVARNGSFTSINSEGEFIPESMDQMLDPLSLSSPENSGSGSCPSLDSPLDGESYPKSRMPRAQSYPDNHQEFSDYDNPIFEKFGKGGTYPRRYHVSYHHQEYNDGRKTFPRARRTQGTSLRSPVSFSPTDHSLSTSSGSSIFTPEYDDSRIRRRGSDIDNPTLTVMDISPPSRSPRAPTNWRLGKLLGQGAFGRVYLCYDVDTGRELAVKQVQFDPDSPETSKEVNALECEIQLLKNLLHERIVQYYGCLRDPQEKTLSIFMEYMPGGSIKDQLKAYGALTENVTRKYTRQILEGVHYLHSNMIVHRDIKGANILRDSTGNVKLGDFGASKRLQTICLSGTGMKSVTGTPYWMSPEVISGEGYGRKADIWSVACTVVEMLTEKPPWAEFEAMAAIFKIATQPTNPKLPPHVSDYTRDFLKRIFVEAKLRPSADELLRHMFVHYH

[3] = target: T2, Bone morphogenetic protein receptor type-2 (Homo sapiens) (UniProt Q13873); experiment: Inhibition of human recombinant BMPR2 at 500 nM in presence of ATP by radiometric assay relative to control
T2 sequence (whole entry): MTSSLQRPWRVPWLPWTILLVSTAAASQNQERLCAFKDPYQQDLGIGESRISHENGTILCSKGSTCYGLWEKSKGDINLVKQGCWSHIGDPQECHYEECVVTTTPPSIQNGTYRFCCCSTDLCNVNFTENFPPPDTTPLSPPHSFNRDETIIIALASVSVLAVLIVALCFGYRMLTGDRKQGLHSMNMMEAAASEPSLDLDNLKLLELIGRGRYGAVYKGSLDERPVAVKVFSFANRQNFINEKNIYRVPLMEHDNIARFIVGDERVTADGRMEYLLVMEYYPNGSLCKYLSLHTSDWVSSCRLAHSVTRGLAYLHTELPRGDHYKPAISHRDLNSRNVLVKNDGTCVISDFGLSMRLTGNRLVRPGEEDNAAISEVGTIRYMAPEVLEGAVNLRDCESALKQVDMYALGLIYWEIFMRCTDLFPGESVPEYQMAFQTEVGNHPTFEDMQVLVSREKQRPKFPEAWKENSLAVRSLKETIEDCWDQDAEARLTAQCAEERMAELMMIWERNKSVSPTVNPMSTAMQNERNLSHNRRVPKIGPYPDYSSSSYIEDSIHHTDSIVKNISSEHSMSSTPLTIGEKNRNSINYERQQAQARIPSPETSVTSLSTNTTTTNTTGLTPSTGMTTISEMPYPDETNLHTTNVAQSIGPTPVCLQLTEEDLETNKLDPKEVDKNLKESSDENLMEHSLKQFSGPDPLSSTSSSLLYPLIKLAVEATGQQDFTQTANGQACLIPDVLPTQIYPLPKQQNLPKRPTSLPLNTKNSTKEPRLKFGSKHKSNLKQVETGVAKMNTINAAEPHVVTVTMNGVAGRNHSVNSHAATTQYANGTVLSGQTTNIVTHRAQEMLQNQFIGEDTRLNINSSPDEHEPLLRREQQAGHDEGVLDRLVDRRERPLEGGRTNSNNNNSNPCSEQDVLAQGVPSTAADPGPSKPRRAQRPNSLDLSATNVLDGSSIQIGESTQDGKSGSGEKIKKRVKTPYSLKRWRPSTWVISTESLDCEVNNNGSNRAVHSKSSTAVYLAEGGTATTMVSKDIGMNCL
Summary of the method: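 Part of a radiometric in vitro activity panel of 327 recombinant human kinases. Each kinase was tested in duplicate at one inhibitor concentration. Activity remaining was expressed as a percentage of the vehicle control, and percent inhibition was taken as 100 minus that value.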

[4] = target: G protein-coupled receptor kinase 6 (Homo sapiens) (UniProt P43250); experiment: Inhibition of human recombinant GPRK6 at 500 nM in presence of ATP by radiometric assay relative to control
G protein-coupled receptor kinase 6 (Homo sapiens), sequence (P43250 whole entry, looked up): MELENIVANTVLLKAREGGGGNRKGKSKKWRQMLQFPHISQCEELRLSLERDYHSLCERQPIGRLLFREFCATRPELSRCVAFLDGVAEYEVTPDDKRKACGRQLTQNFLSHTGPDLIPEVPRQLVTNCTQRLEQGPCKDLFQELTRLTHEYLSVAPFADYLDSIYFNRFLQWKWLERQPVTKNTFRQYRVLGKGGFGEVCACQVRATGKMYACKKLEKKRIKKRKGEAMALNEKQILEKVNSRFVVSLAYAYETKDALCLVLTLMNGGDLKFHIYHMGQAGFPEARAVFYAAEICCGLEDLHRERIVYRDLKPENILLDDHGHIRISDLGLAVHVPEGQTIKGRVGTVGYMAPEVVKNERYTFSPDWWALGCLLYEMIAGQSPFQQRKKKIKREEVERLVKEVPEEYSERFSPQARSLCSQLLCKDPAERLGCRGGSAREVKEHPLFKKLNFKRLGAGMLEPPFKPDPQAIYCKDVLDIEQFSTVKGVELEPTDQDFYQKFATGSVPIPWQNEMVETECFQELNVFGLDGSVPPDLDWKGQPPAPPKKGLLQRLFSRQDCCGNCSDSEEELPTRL

[5] = target: Serine/threonine-protein kinase WNK3 (Homo sapiens) (UniProt Q9BYP7); experiment: Inhibition of human recombinant Wnk3 at 500 nM related to control ULK1
Serine/threonine-protein kinase WNK3 (Homo sapiens), sequence (Q9BYP7 whole entry): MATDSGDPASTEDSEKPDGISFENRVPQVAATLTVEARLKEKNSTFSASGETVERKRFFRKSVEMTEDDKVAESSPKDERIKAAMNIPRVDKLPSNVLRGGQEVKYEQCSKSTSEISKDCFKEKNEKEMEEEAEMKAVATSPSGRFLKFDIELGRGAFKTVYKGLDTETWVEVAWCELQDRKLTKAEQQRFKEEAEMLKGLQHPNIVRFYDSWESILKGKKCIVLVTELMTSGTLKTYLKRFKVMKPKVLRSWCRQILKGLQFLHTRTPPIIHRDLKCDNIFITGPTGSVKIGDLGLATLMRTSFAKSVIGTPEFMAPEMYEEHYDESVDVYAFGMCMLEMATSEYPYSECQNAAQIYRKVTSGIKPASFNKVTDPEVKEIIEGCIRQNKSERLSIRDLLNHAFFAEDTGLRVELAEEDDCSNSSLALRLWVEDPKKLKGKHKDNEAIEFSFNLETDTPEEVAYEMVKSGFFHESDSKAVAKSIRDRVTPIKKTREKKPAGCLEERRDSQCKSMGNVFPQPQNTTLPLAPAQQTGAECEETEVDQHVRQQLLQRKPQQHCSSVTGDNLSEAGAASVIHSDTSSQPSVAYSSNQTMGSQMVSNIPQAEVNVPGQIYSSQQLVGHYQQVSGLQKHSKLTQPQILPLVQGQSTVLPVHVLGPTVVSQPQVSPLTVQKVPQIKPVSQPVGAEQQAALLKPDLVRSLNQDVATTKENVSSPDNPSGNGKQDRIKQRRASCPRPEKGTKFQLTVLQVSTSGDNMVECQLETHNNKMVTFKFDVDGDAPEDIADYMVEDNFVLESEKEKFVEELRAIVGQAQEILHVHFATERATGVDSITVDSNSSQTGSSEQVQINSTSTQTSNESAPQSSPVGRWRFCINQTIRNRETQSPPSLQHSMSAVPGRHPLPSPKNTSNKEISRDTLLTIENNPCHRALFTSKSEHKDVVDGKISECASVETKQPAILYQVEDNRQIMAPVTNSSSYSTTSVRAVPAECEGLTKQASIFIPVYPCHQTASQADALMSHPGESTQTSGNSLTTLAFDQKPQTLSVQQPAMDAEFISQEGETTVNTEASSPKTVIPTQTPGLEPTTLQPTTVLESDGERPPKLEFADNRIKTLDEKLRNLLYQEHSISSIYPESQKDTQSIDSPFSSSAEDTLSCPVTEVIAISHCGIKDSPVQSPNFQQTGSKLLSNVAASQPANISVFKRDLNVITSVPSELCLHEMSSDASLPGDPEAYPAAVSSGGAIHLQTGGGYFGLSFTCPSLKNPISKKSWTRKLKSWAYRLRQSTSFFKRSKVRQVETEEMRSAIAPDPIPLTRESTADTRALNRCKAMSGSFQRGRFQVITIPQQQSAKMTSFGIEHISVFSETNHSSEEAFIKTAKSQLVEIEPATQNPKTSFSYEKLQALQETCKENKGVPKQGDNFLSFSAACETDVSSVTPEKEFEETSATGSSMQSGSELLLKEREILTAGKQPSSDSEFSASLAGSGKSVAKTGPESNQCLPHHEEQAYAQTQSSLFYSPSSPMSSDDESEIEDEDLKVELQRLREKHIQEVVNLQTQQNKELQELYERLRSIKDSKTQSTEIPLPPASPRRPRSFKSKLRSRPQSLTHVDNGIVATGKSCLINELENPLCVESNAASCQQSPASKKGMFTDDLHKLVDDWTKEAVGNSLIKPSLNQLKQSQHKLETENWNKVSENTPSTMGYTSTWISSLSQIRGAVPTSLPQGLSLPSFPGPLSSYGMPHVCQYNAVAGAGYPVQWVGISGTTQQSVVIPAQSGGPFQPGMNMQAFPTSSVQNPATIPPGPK

[6] = target: Serine/threonine-protein kinase PAK 6 (Homo sapiens) (UniProt Q9NQU5); experiment: Inhibition of human recombinant PAK6 at 500 nM related to control ULK1
Serine/threonine-protein kinase PAK 6 (Homo sapiens), sequence (Q9NQU5 whole entry, looked up): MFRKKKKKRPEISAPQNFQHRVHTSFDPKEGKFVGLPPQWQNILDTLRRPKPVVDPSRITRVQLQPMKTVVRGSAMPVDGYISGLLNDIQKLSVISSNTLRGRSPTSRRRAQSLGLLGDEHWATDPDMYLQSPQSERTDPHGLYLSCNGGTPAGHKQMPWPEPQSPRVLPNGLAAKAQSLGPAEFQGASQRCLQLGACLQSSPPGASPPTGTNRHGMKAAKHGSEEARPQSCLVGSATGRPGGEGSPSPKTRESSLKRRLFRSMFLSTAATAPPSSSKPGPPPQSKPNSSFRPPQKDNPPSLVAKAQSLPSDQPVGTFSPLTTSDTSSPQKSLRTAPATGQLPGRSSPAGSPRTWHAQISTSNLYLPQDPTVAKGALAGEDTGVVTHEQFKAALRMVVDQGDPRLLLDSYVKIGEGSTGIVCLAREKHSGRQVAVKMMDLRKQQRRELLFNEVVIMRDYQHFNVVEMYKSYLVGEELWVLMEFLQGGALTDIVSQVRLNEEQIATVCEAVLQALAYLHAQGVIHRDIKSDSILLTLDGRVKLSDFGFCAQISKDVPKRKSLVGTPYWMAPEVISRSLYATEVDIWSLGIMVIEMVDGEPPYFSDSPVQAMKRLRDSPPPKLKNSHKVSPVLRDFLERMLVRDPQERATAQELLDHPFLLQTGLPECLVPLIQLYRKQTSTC

[7] = target: RAC-gamma serine/threonine-protein kinase (Homo sapiens) (UniProt Q9Y243); experiment: Inhibition of human recombinant AKT3 at 15 nM in presence of ATP by radiometric assay relative to control
RAC-gamma serine/threonine-protein kinase (Homo sapiens), sequence (Q9Y243 whole entry): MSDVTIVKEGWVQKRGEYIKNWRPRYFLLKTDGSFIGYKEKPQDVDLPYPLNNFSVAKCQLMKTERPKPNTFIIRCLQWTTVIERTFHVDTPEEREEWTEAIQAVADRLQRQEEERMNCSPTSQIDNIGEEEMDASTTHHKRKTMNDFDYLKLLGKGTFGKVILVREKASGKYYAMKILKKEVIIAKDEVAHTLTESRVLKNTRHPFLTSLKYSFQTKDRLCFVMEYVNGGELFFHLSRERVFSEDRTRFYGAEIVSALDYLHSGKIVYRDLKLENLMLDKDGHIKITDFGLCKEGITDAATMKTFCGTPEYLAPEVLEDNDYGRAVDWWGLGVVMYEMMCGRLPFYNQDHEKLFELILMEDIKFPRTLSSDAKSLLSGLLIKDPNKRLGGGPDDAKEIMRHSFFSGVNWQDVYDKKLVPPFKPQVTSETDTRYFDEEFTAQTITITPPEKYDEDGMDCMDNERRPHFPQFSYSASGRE
Summary of the method: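 Panel of 327 recombinant human kinases in radiometric activity assays, each screened in duplicate at a single inhibitor concentration; percent activity remaining relative to vehicle control, percent inhibition taken as 100 minus activity remaining.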

[8] = target: Serine/threonine-protein kinase 10 (Homo sapiens) (UniProt O94804); experiment: Inhibition of human recombinant LOK at 15 nM in presence of ATP by radiometric assay relative to control

Vascular endothelial growth factor receptor 3 (Homo sapiens), sequence (P35916 whole entry): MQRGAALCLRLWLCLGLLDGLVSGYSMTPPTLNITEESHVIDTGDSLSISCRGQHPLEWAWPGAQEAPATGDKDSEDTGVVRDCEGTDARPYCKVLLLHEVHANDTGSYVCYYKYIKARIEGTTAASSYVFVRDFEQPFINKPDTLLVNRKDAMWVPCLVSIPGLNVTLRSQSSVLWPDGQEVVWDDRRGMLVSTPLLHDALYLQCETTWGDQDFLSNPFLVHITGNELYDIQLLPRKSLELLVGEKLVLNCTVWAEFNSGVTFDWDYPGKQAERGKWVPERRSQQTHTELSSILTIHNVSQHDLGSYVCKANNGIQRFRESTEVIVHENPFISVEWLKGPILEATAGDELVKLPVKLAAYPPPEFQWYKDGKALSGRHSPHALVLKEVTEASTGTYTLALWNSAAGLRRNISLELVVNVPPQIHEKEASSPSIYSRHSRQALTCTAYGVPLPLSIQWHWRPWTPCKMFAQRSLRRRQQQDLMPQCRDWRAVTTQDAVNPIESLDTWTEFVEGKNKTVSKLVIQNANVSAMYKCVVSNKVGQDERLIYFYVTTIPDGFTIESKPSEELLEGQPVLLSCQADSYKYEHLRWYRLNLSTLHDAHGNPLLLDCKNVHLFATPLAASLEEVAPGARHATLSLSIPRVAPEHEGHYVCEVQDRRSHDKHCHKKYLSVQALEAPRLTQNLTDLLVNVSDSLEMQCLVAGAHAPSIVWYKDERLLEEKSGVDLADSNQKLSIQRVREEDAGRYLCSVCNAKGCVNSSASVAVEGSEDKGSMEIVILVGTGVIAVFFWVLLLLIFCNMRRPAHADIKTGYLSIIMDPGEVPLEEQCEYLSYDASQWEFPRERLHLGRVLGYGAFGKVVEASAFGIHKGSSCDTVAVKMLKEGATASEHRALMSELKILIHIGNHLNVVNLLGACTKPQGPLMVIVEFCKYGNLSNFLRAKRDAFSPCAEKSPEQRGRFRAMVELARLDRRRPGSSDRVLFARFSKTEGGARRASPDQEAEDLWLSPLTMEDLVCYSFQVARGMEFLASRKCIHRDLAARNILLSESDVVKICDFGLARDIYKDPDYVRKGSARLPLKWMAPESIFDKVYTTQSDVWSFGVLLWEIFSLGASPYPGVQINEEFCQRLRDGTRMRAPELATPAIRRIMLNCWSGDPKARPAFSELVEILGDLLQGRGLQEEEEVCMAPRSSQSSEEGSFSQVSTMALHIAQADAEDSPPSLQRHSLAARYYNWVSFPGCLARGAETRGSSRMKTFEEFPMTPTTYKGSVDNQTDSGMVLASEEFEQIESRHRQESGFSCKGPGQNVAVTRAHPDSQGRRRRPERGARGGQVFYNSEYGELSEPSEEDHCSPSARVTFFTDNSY

## O=C(N[C@@H](C1CC1)C(F)(F)F)c1cc(-c2cnn3cc(-c4ccc(F)cc4)cnc23)cs1
[1]
  inhibition: 19%
[2]
  inhibition: 0%

## CNC(=O)c1ccccc1Oc1nc(Nc2cc(OC)c(OC)c(OC)c2)ncc1Br
[3]
  inhibition: 0%
[4]
  inhibition: 12%
[5]
  fold change (FC): 0.08
[6]
  fold change (FC): 0.26

## CC(C)[C@H](NC(=O)c1cc(-c2cnn3cc(-c4ccc(OCCN5CCCCC5)cc4)cnc23)cs1)C(F)(F)F
[7]
  inhibition: 8%
[8]
  inhibition: 0%
